Source: ChEMBL document CHEMBL2062400, “RCAI-84, 91, and 105-108, ureido and thioureido analogs of KRN7000: their synthesis and bioactivity for mouse lymphocytes to produce Th1-biased cytokines” (Bioorg Med Chem, 2012)
Calls of active or inactive are those of the source. The calls are words filed in the database; no cut-off is given here.

Legend:
[1] = tested on: Mus musculus; assay: Immunostimulatory activity in C57BL/6J mouse assessed as increase in IL12p70 level at 2 ug, iv from 3 to 12 hrs by cytometric bead array method relative to KRN7000; format: functional, organism-based
Method in brief: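 Eight-week SPF C57BL/6J mice received 2 µg glycolipid iv (200 µL of 10 µg/mL in PBS, from a DMSO stock diluted in PBS/0.5% Tween20). Plasma was collected from the retro-orbital plexus with heparinized capillaries at 3, 6, 12, 24, 36, 48 and 60 h. IL-12p70 was quantified by cytometric bead array.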

[2] = tested on: Mus musculus; assay: Immunostimulatory activity in C57BL/6J mouse assessed as increase in IFNgamma level at 2 ug, iv upto 24 hrs by ELISA; format: functional, organism-based
Method in brief: (§1)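 Mice were 8-week C57BL/6J kept under SPF conditions. Glycolipid was dissolved in DMSO (1.0 mg/mL, 80 °C, 30 min), diluted to 200 µg/mL in PBS with 0.5% Tween20, then to 10 µg/mL in PBS. A 200 µL dose (2 µg/mouse) was given iv. Retro-orbital plasma was taken at 3–60 h. IFN-γ was read by ELISA and IL-4 by CBA. Data are mean ± SD of 3 mice, repeated 3 times.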

[3] = tested on: Mus musculus; assay: Immunostimulatory activity in C57BL/6J mouse assessed as IFNgamma level at 2 ug, iv upto 24 hrs by ELISA relative to KRN7000; format: functional
[4] = tested on: Mus musculus; assay: Immunostimulatory activity in C57BL/6J mouse assessed as IL4 level at 2 ug, iv by cytometric bead array method relative to KRN7000; format: functional
[5] = tested on: Mus musculus; assay: Immunostimulatory activity in C57BL/6J mouse assessed as increase in IL4 level at 2 ug, iv by cytometric bead array method; format: functional, organism-based; method in brief: as §1
[6] = tested on: Mus musculus; assay: Immunostimulatory activity in C57BL/6J mouse assessed as IL4 level at 5 ug, ip at 2 hrs by sandwich ELISA relative to KRN7000; format: functional
[7] = tested on: Mus musculus; assay: Immunostimulatory activity in C57BL/6J mouse assessed as IFNgamma level at 5 ug, ip at 16 hrs by sandwich ELISA relative to KRN7000; format: functional

| SMILES | Activity [2] | Activity [5] | further results |
| --- | --- | --- | --- |
| CCCCCCCCCCCCCCCCCCCCCCCCNC(=O)N[C@@H](CO[C@H]1O[C@H](COC)[C@H](O)[C@H](O)[C@H]1O)[C@H](O)[C@H](O)CCCCCCCCCCCCCC | Active | – | Activity [1]: Active |
| CCCCCCCCCCCCCCCCCCCCCCCCCC(=O)N[C@@H](CO[C@H]1C[C@H](CO)[C@H](O)[C@H](O)[C@H]1O)[C@H](O)[C@H](O)CCCCCCCCCCCCCC | Active | – | – |
| CCCCCCCCCCCCCCCCCCCCCCCCCC(=O)N[C@@H](CO[C@H]1C[C@H](COC)[C@H](O)[C@H](O)[C@H]1O)[C@H](O)[C@H](O)CCCCCCCCCCCCCC | Active | – | – |
| CCCCCCCCCCCCCCCCCCCCCCCCCC(=O)N[C@@H](CC[C@H]1O[C@H](CO)[C@H](O)[C@H](O)[C@H]1O)[C@H](O)[C@H](O)CCCCCCCCCCCCCC | Active | – | – |
| CCCCCCCCCCCCCCCCCC(=O)N[C@@H](CO[C@H]1O[C@H](CO)[C@H](O)[C@H](O)[C@H]1O)[C@H](O)[C@H](O)CCCCCCCCCCCCCC | – | – | Activity [3]: 10%; Activity [4]: 40% |
| CCCCCCCCCCCCCCCCNC(=O)N[C@@H](CO[C@H]1O[C@H](CO)[C@H](O)[C@H](O)[C@H]1O)[C@H](O)[C@H](O)CCCCCCCCCCCCCC | Active | Active | – |
| CCCCCCCCCCCCCCCCCCCCCCCCCC(=O)N[C@@H](CS[C@H]1O[C@H](CO)[C@H](O)[C@H](O)[C@H]1O)[C@H](O)[C@H](O)CCCCCCCCCCCCCC | inactive | – | – |
| CCCCCCCCCCCCCCCCCCCCCCCCCC(=O)N[C@@H](CO[C@H]1O[C@H](CO)[C@H](O)[C@H](O)[C@H]1O)[C@H](O)[C@H](O)CCCCCCCCCCCCCC | – | Active | – |
| CCCCCCCCCCCCCC[C@@H](O)[C@@H](O)[C@H](CO[C@H]1O[C@H](CO)[C@H](O)[C@H](O)[C@H]1O)NC(=O)NCCCCCCCC | Active | Active | – |
| CCCCCCCCCCCCCC[C@@H](O)[C@@H](O)[C@H](CO[C@H]1O[C@H](CO)[C@H](O)[C@H](O)[C@H]1O)NC(=O)CCCCCc1ccccc1 | inactive | – | – |
| CCCCCCCCCCCCCC[C@@H](O)[C@@H](O)[C@H](CO[C@H]1O[C@H](CO)[C@H](O)[C@H](O)[C@H]1O)NC(=O)NCCCCCc1ccccc1 | inactive | inactive | – |
| CCCCCCCCCCCCCCCCCCCCCCCCNC(=O)N[C@@H](CO[C@H]1O[C@H](CO)[C@H](O)[C@H](O)[C@H]1O)[C@H](O)[C@H](O)CCCCCCCCCCCCCC | Active | – | Activity [1]: Active |
| CCCCCCCCCCCCCCCCNC(=S)N[C@@H](CO[C@H]1O[C@H](CO)[C@H](O)[C@H](O)[C@H]1O)[C@H](O)[C@H](O)CCCCCCCCCCCCCC | inactive | inactive | – |
| CCCCCCCCCCCCCCCCCCCCCCCCC(F)(F)C(=O)N[C@@H](CO[C@H]1O[C@H](CO)[C@H](O)[C@H](O)[C@H]1O)[C@H](O)[C@H](O)CCCCCCCCCCCCCC | – | – | Activity [6]: 100%; Activity [7]: 50% |
